Consider 17 compounds from PMC4846294 (Bioorganic & medicinal chemistry, 2016).

“Also recorded” adds a separate entry of the source. Where two headings read alike, the source gives them in different places.

Data set [1] concerns the target T1, LAP (from porcine kidney microsomes) (Sus scrofa, UniProt P15145).
T1 sequence (P15145 1-963): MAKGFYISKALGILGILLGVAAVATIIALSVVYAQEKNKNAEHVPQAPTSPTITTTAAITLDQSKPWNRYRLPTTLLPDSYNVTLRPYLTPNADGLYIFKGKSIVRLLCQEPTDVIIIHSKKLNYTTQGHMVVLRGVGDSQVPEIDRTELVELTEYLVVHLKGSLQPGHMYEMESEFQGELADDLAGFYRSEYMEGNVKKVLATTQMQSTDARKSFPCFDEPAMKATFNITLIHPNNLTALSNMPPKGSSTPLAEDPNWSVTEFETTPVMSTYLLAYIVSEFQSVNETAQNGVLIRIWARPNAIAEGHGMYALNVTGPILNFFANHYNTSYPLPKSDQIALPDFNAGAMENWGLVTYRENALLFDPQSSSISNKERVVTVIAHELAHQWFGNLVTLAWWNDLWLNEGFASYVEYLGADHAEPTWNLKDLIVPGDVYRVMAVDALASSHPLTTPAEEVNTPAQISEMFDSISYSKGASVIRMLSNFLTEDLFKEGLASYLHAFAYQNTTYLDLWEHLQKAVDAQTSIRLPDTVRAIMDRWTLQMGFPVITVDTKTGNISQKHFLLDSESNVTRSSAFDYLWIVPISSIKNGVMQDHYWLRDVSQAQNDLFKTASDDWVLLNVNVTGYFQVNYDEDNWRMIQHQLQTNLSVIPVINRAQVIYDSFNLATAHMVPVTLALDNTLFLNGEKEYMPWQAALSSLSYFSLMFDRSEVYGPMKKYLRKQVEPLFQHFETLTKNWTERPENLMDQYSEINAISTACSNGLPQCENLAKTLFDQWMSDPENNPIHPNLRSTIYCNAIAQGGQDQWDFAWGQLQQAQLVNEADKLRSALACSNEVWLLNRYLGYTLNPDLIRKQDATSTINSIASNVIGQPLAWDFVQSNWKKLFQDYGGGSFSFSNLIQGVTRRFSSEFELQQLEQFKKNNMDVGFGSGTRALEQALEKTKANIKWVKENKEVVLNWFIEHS
In words: In vitro LAP cleavage assay. The data set is classed as in vitro ADME. To be noted: for Specific Activity of LAP: rate study; for Specific Activity of LAP / % Cleavage by LAP: pH 7.2, 37 °C; for % Cleavage by LAP: area ratio of parent drug and prodrug (HPLC); for Cleavage rate relative to corresponding serinamide analogue: glycinamide versus serinamide prodrug of the same isomer; for Cleavage with a large amount of LAP (in words): 1.5 units of LAP.

The test system of data set [2] is MDA-MB-231-luc human breast tumor. Kind of data set: In vivo dynamic bioluminescence imaging. Also on record: species or system SCID mice. To be noted: for BLI signal compared with baseline (significance): 4 h and 24 h.
Data set [3] deals with human cancer cell lines [SK-OV-3 (ovarian), NCI-H460 (lung), and DU-145 (prostate)]. In words: SRB cytotoxicity, stated across all three cell lines. It is filed as cell-based. As to conditions: for GI50 values described in words: parent drugs, three cell lines.
Data set [4] has as its system HUVECs. Kind of data set: In vitro HUVEC tubule disruption assay. It is filed as cell-based, human. To be noted: for Disruption of capillary-like network of tubules (HUVECs): concentration of 0.1 μM; for Disruption of HUVEC tubular network on matrigel: concentration of 1.0 μM. A digest of the protocol:
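HUVECs (124,000 cells in M200 growth factors) plated on Matrigel (9.5 mg/mL) that had been pre-set 60 min at 37 °C; cells incubated 16 h at 37 °C to form tubule network. Test compound then added at 0.01, 0.1 or 1.0 μM. Network photographed, 9 fields/well, 40x objective.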

In data set [5] the test system is HUVECs. To be noted: cited from earlier work.
The next data set has as its system NCI-H460 (lung). In words: SRB cytotoxicity assay, NCI-H460. The data set is classed as cell-based, human. As to conditions: read-out: GI50 SRB Assay NCI-H460; 48 h treatment; average of n ≥ 3. For orientation: In SRB staining, fixed cells bind dye roughly in proportion to their protein.
The test system of the next data set is DU-145 (prostate). Kind of data set: SRB cytotoxicity assay, DU-145. The data set is classed as cell-based, human. As to conditions: read-out: GI50 SRB Assay DU-145; 48 h treatment; average of n ≥ 3.

For orientation: GI50 means the concentration that inhibits growth by half.

Regarding `COc1ccc(/C=C/c2cc(OC)c(OC)c(OC)c2)c(NC(=O)C(N)CO)c1.Cl` (stereo in doubt) [Compound 17, (S,E)-2-amino-3-hydroxy-N-(5-methoxy-2-(3,4,5-trimethoxystyryl)phenyl)propanamide hydrochloride], the “Cleavage by LAP (in words)” value in data set [1] is “effectively cleaved”.
Same read-out and setting: for `COc1ccc(/C=C\c2cc(OC)c(OC)c(OC)c2)cc1NC(=O)[C@@H](N)CO.Cl` [AVE8062, reference compound] the value was “effectively cleaved”.
For `COc1ccc(/C=C\c2cc(OC)c(OC)c(OC)c2)cc1OP(=O)(O)O` [CA4P, combretastatin A-4 phosphate, reference compound], the “BLI signal compared with baseline (significance)” value in data set [2] (CA4P 120 mg/kg ip) is “significantly less signal”. Moreover, the “BLI signal versus saline control (significance)” value in data set [2] (CA4P 120 mg/kg ip, p<0.05) was “significantly different from saline”.
`COc1ccc(/C=C\c2cc(OC)c(OC)c(OC)c2)c(N)c1` [Compound 7, (Z)-2-(2′-amino-4′-methoxyphenyl)-1-(3,4,5-trimethoxyphenyl)ethene]: the “GI50 values described in words” value in data set [3] is on record as “highly potent”.
Turning to `COc1ccc(/C=C\c2cc(OC)c(OC)c(OC)c2)c(N)c1N` [Compound 8, (Z)-2-(2′,3′-Diamino-4′-methoxyphenyl)-1-(3,4,5-trimethoxyphenyl)ethene], the “GI50 values described in words” value in data set [3] is on record as “highly potent”. Besides, in the data set with HUVECs [4], the “Disruption of capillary-like network of tubules (HUVECs)” value is “significant disruption” and the “Disruption of HUVEC tubular network on matrigel” value is given as “extensive disruption”.
Regarding `COc1ccc(/C=C\c2cc(OC)c(OC)c(OC)c2)c(N)c1N.Cl` [Compound 10, (Z)-2-(2′,3′-Diamine hydrochloride-4′-methoxyphenyl)-1-(3,4,5-trimethoxyphenyl)ethene], the “Reduction in light emission (BLI) relative to baseline” value in data set [2] (80 mg/kg ip, 2 h post treatment, 17 min time-point) was “approximately 95%”. Besides, the “Reduction in bioluminescence compared to saline control” value in data set [2] (80 mg/kg, 2 h post treatment) is listed as “greater than 95%”. Also, in the data set with HUVECs [4], the “Disruption of capillary-like network of tubules (HUVECs)” value was “significant disruption” and the “Disruption of HUVEC tubular network on matrigel” value is listed as “extensive disruption”.
For `COc1ccc(/C=C\c2cc(OC)c(OC)c(OC)c2)c(NC(=O)[C@@H](N)CO)c1.Cl` [Compound 15, (S,Z)-2-amino-3-hydroxy-N-(5-methoxy-2-(3,4,5-trimethoxystyryl)phenyl)propanamide hydrochloride], the “Cytotoxicity against selected human cancer cell lines (in words)” value in data set [3] is listed as “significant cytotoxicity”. Moreover, in data set [1], the “Cleavage by LAP (in words)” value was “effectively cleaved” and the “Specific Activity of LAP” value is 1.2 μM/min/enzyme unit.
In the case of `COc1ccc(/C=C\c2cc(OC)c(OC)c(OC)c2)c(NC(=O)CN)c1.Cl` [Compound 16, (Z)-2-amino-N-(5-methoxy-2-(3,4,5-trimethoxystyryl)phenyl)acetamide hydrochloride], the “Cytotoxicity against selected human cancer cell lines (in words)” value in data set [3] was “significant cytotoxicity”. Besides, in data set [1], the “Cleavage by LAP (in words)” value is “quantitative cleavage; also recorded: quantitatively cleaved”, the “% Cleavage by LAP” value worked out at 100%, the “Cleavage rate relative to corresponding serinamide analogue” value amounted to 150 times and the “Specific Activity of LAP” value worked out at 180 μM/min/enzyme unit.
On to `COc1ccc(/C=C/c2cc(OC)c(OC)c(OC)c2)c(NC(=O)CN)c1.Cl` [Compound 18, (E)-2-amino-N-(5-methoxy-2-(3,4,5-trimethoxystyryl)phenyl)acetamide hydrochloride], for which the “Cytotoxicity against selected human cancer cell lines (in words)” value in data set [3] is listed as “more cytotoxic than the corresponding serinamide AAPC 17”. In data set [1], the “Cleavage by LAP (in words)” value is reported as “quantitative cleavage; also recorded: quantitatively cleaved”, the “% Cleavage by LAP” value amounted to 100% and the “Cleavage rate relative to corresponding serinamide analogue” value is “more than 100 times”.
As to `COc1ccc(/C=C\c2cc(OC)c(OC)c(OC)c2)c(NC(=O)[C@@H](N)CO)c1NC(=O)[C@@H](N)CO` [Compound 22, (2S, 2'S)-N, N’-(3-methoxy-6-((Z)-3,4,5-trimethoxystyryl)-1,2-phenylene)bis(2-amino-3-hydroxypropanamide)], in data set [1], the “Cleavage by LAP (in words)” value was “resistant to LAP mediated cleavage” and the “Cleavage with a large amount of LAP (in words)” value is given as “did not result in any observable cleavage”.
Taken in the same sequence, the figures for `COc1ccc(/C=C\c2cc(OC)c(OC)c(OC)c2)c(NC(=O)[C@@H](N)CO)c1NC(=O)[C@@H](N)CO.Cl.Cl` [Compound 23, (2S, 2'S)-N, N’-(3-methoxy-6-((Z)-3,4,5-trimethoxystyryl)-1,2-phenylene)bis(2-amino-3-hydroxypropanamide) dihydrochloride] were “resistant to LAP mediated cleavage” and “did not result in any observable cleavage”.
For the compound `COc1ccc(/C=C\c2cc(OC)c(OC)c(OC)c2)c(NC(=O)CN)c1NC(=O)CN.Cl.Cl` [Compound 24, (Z)-N,N'-(3-methoxy-6-(3,4,5-trimethoxystyryl)-1,2-phenylene)bis(2-aminoacetamide)], in data set [1], the “Cleavage by LAP (in words)” value is “resistant to LAP mediated cleavage” and the “% Cleavage by LAP” value is listed as <10-90%. Further, in data set [1] (LAP 0.12 units, by 25 h), the “Disappearance of the prodrug on LAP treatment” value was “greater than 95%”.
For the compound `COc1ccc2c(c1N)CCCC=C2c1cc(OC)c(OC)c(OC)c1` [Compound 33, 1-Amino-2-methoxy-5-(3’,4’,5’-trimethoxyphenyl)-benzosuber-5-ene], the “GI50 values described in words” value in data set [3] was “highly potent”. Further, the “HUVEC tubule disruption and cell rounding effect” value was “significant tubule disruption and cell rounding effect” in the data set on HUVECs [5] (0.1 μM); “greatly enhanced” in the data set with HUVECs [5] (1 μM). Further, the “HUVEC tube disruption and cell rounding capability” value in the data set with HUVECs [5] is on record as “robust tubule disruption”.
With `COc1ccc2c(c1NC(=O)[C@@H](N)CO)CCC=C2c1cc(OC)c(OC)c(OC)c1.Cl` [Compound 38, (S)-2-Amino-3-hydroxy-N-(2-methoxy-5-(3,4,5-trimethoxyphenyl)-7,8-dihydronaphthalen-1-yl)propanamide hydrochloride], the “% Cleavage by LAP” value in data set [1] is reported as below 10%.
Regarding `COc1ccc2c(c1NC(=O)[C@@H](N)CO)CCCC=C2c1cc(OC)c(OC)c(OC)c1.Cl` [Compound 39, (S)-2-Amino-3-hydroxy-N-(3-methoxy-9-(3,4,5-trimethoxyphenyl)-6,7-dihydro-5H-benzo[7]annulen-4-yl)propanamide hydrochloride], the “% Cleavage by LAP” value in data set [1] was below 10%. For the same compound, the GI50 in the data set with NCI-H460 (lung) came out at 53.8 ± 0.864 µM; in the data set on DU-145 (prostate) it was 69.4 ± 31.3 µM.
For the compound `COc1ccc2c(c1NC(=O)CN)CCC=C2c1cc(OC)c(OC)c(OC)c1.Cl` [Compound 44, 2-Amino-N-(2-methoxy-5-(3,4,5-trimethoxyphenyl)-7,8-dihydronaphthalen-1-yl)acetamide hydrochloride], the “BLI signal versus saline control (significance)” value in data set [2] (5 mg/kg ip, 4 h time point) was “not significantly different from saline control”. Moreover, the “BLI signal versus saline control (significance)” value in data set [2] (15 mg/kg ip, p<0.05) is given as “significantly different from saline”. In addition, in data set [2] (10 or 15 mg/kg ip), the “BLI signal compared with baseline (significance)” value is listed as “significantly less signal”. Further, in data set [1], the “% Cleavage by LAP” value is reported as 100% and the “Specific Activity of LAP” value stood at 15.5 μM/min/enzyme unit.
For `COc1ccc2c(c1NC(=O)CN)CCCC=C2c1cc(OC)c(OC)c(OC)c1.Cl` [Compound 45, 2-Amino-N-(3-methoxy-9-(3,4,5-trimethoxyphenyl)-6,7-dihydro-5H-benzo[7]annulen-4-yl)acetamide hydrochloride], in data set [1], the “% Cleavage by LAP” value was determined as 100%.
